How the values were obtained:
Type in all cases: functional
SW-620 = assay: Growth inhibition of human SW620 cells incubated for 48 hrs by sulforhodamine B assay; details: SW-620, 48 h
How it was run: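 NCI-60 five-dose SRB assay. Cells were exposed for 48 h to tenfold dilutions of 0.01, 0.1, 1, 10 and 100 µM, in RPMI 1640 with 5% FBS. Plates fixed with TCA at the time of drug addition served as the time-zero reference. GI50 is the concentration giving a 50% reduction in net growth. TGI is total growth inhibition. LC50 is a net 50% loss of the initial cells.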

Malme-3M = assay: Growth inhibition of human MALME-3M cells assessed as cell viability at 1 uM incubated for 48 hrs by sulforhodamine B assay; details: read-out: Activity
NCI-H460 = assay: Growth inhibition of human NCI-H460 cells assessed as cell viability at 0.1 uM incubated for 48 hrs by sulforhodamine B assay; details: NCI-H460, 48 h, read-out: Activity
MDA-MB-468 = assay: Growth inhibition of human MDA-MB-468 cells assessed as cell viability at 0.1 uM incubated for 48 hrs by sulforhodamine B assay; details: MDA-MB-468, 48 h, read-out: Activity
SK-MEL-2 = assay: Growth inhibition of human SK-MEL-2 cells assessed as cell viability at 0.001 uM incubated for 48 hrs by sulforhodamine B assay relative to control; details: SK-MEL-2, 48 h, read-out: Activity
SF-295 = assay: Growth inhibition of human SF295 cells assessed as cell viability at 1 uM incubated for 48 hrs by sulforhodamine B assay; details: SF-295, 48 h, read-out: Activity
K562 = assay: Growth inhibition of human K562 cells assessed as cell viability at 1 uM incubated for 48 hrs by sulforhodamine B assay; details: K562, 48 h, read-out: Activity
OVCAR-3 = assay: Growth inhibition of human OVCAR3 cells incubated for 48 hrs by sulforhodamine B assay; details: OVCAR-3, 48 h
How it was run: (§1)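 NCI-60 five-dose SRB assay in RPMI 1640 with 5% FBS, 37 °C, 5% CO2. Compound given at five tenfold dilutions, 0.01–100 µM, for 48 h. Adherent cells fixed with TCA, suspension cells with 16% final TCA. Bound SRB read at 515 nm and growth calculated against time-zero and untreated controls. GI50 taken from dose–response curves as the concentration giving a 50% decrease in net cell growth.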

A498 = assay: Growth inhibition of human A498 cells assessed as cell viability at 100 uM incubated for 48 hrs by sulforhodamine B assay; details: A498, 48 h, read-out: Activity
How it was run: (§2)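 NCI-60 five-dose mode: five tenfold dilutions (0.01, 0.1, 1, 10, 100 µM) are applied for 48 h to cells in RPMI 1640 with 5% FBS at 37 °C. Endpoint is TCA fixation with sulforhodamine B read at 515 nm. % growth comes from the 0 h and control absorbances. GI50 is the concentration giving a 50% reduction in net cell growth.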

SN12C = assay: Growth inhibition of human SN12C cells incubated for 48 hrs by sulforhodamine B assay
How it was run: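 NCI-60 five-dose assay, SRB end-point, same culture conditions. Compound is tested at tenfold dilutions of 0.01, 0.1, 1, 10 and 100 µM for 48 h at 37 °C, with DMSO/PBS vehicle controls. Percentage growth at each concentration is taken against untreated cells and a time-zero plate. GI50 is 50% net growth decrease, TGI is total growth inhibition, and LC50 is 50% loss of initial cells.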

NCI-H322M = assay: Growth inhibition of human NCI-H322M cells assessed as cell viability at 100 uM incubated for 48 hrs by sulforhodamine B assay; details: read-out: Activity
MDA-MB-231 = assay: Growth inhibition of human MDA-MB-231 cells assessed as cell viability at 1 uM incubated for 48 hrs by sulforhodamine B assay; details: MDA-MB-231, 48 h, read-out: Activity
NCI-H23 = assay: Growth inhibition of human NCI-H23 cells assessed as cell viability at 100 uM incubated for 48 hrs by sulforhodamine B assay; details: NCI-H23, 48 h, read-out: Activity
HCT-116 = assay: Growth inhibition of human HCT116 cells incubated for 48 hrs by sulforhodamine B assay; details: HCT-116, 48 h; how it was run: as §2
A549 = assay: Growth inhibition of human A549/ATCC cells assessed as cell viability at 0.1 uM incubated for 48 hrs by sulforhodamine B assay; details: A549, 48 h, read-out: Activity; how it was run: as §2
HCC 2998 = assay: Growth inhibition of human HCC2998 cells incubated for 48 hrs by sulforhodamine B assay; details: HCC 2998, 48 h; how it was run: as §2
NCI/ADR-RES = assay: Growth inhibition of human NCI/ADR-RES cells assessed as cell viability at 100 uM incubated for 48 hrs by sulforhodamine B assay; details: read-out: Activity
UACC-257 = assay: Growth inhibition of human UACC257 cells assessed as cell viability at 0.001 uM incubated for 48 hrs by sulforhodamine B assay relative to control; details: UACC-257, 48 h, read-out: Activity
SNB-75 = assay: Induction of apoptosis in human SNB75 cells assessed as late apoptotic cells at 2 uM incubated for 24 hrs by annexin V FITC and propidium iodide based flow cytometry (reference value: 0.59 %)
HOP-62 = assay: Growth inhibition of human HOP62 cells assessed as cell viability at 0.001 uM incubated for 48 hrs by sulforhodamine B assay relative to control; details: HOP-62, 48 h, read-out: Activity
ACHN = assay: Growth inhibition of human ACHN cells assessed as cell viability at 100 uM incubated for 48 hrs by sulforhodamine B assay; details: read-out: Activity; how it was run: as §2
MDA-MB-435 = assay: Growth inhibition of human MDA-MB-435 cells incubated for 48 hrs by sulforhodamine B assay; details: MDA-MB-435, 48 h; how it was run: as §1
[1] = read-out: LC50 (the source's name)
[2] = read-out: pLC50 (the source's name) (converted)

CC1=C(C(=O)OCc2ccccc2)C(c2ccc3c(c2)OCO3)n2c(nc3ccccc32)N1 (racemic)
GI50 (SW-620; read-out: GI50): 0.39 µM | LC50 (concentration causing 50% net loss of initial cells) (SW-620; read-out: LC50): > 100 µM | TGI (SW-620; read-out: TGI): > 100 µM | GI50 (SW-620; read-out: pGI50 (converted)): 0.389 µM | LC50 (concentration causing 50% net loss of initial cells) (SW-620; read-out: pLC50 (converted)): > 100 µM | TGI (SW-620; read-out: pTGI): > 100 µM | viability at 1 µM (Malme-3M): 30% | viability at 0.1 µM (NCI-H460): 100% | viability at 0.1 µM (MDA-MB-468): 94% | viability at 0.001 µM (SK-MEL-2): 97% | viability at 1 µM (SF-295): 16% | viability at 1 µM (K562): 23% | GI50 (OVCAR-3; read-out: GI50): 0.26 µM | CC50 (OVCAR-3; [1]): > 100 µM | TGI (OVCAR-3; read-out: TGI): 1.09 µM | GI50 (OVCAR-3; read-out: pGI50 (converted)): 0.257 µM | CC50 (OVCAR-3; [2]): > 100 µM | TGI (OVCAR-3; read-out: pTGI (converted)): 1.1 µM | viability at 100 µM (A498): 37% | CC50 (SN12C; [1]): > 100 µM | TGI (SN12C; read-out: TGI): > 100 µM | CC50 (SN12C; [2]): > 100 µM | TGI (SN12C; read-out: pTGI): > 100 µM | viability at 100 µM (NCI-H322M): 50% | viability at 1 µM (MDA-MB-231): 56% | viability at 100 µM (NCI-H23): 44% | GI50 (HCT-116; read-out: GI50): 0.47 µM | LC50 (HCT-116; read-out: LC50): > 100 µM | TGI (HCT-116; read-out: TGI): > 100 µM | GI50 (HCT-116; read-out: pGI50 (converted)): 0.479 µM | LC50 (HCT-116; read-out: pLC50 (converted)): > 100 µM | TGI (HCT-116; read-out: pTGI): > 100 µM | viability at 0.1 µM (A549): 99% | GI50 (HCC 2998; read-out: GI50): 11 µM | LC50 (HCC 2998; read-out: LC50): > 100 µM | TGI (HCC 2998; read-out: TGI): > 100 µM | GI50 (HCC 2998; read-out: pGI50 (converted)): 11 µM | LC50 (HCC 2998; read-out: pLC50 (converted)): > 100 µM | TGI (HCC 2998; read-out: pTGI): > 100 µM | viability at 100 µM (NCI/ADR-RES): 14% | viability at 0.001 µM (UACC-257): 88% | Activity (SNB-75): 15.12% | viability at 0.001 µM (HOP-62): 91% | viability at 100 µM (ACHN): 35% | GI50 (MDA-MB-435; read-out: GI50): 0.08 µM | LC50 (MDA-MB-435; read-out: LC50): > 100 µM | TGI (MDA-MB-435; read-out: TGI): 0.35 µM | GI50 (MDA-MB-435; read-out: pGI50 (converted)): 0.0851 µM | LC50 (MDA-MB-435; read-out: pLC50 (converted)): > 100 µM | TGI (MDA-MB-435; read-out: pTGI (converted)): 0.347 µM

Source: ChEMBL document CHEMBL4406880, “Design, synthesis, and bioactivity of dihydropyrimidine derivatives as kinesin spindle protein inhibitors” (Bioorg Med Chem, 2019)
